Measured values taken from ChEMBL document CHEMBL2062521, “Discovery of 1-(β-amino substituted-β-alanyl)-N,N-dimethylindoline-2-carboxamides as novel nonpeptide antagonists of nociceptin/orphanin FQ receptor: efficient design, synthesis, and structure-activity relationship studies” (Eur J Med Chem, 2012).
pIC50, pKi: −log10 of the molar value. Active and inactive are the calls of the source. The rule behind the calls is not given here.

Key:
Nociceptin receptor [1] = molecular target: T1, Nociceptin receptor (Homo sapiens, UniProt P41146); assay: Displacement of [3H]N/OFQ from human recombinant ORL1 receptor expressed in HEK293 cells after 45 mins by scintillation proximity assay; format: cell-based
T1 sequence (P41146 whole entry): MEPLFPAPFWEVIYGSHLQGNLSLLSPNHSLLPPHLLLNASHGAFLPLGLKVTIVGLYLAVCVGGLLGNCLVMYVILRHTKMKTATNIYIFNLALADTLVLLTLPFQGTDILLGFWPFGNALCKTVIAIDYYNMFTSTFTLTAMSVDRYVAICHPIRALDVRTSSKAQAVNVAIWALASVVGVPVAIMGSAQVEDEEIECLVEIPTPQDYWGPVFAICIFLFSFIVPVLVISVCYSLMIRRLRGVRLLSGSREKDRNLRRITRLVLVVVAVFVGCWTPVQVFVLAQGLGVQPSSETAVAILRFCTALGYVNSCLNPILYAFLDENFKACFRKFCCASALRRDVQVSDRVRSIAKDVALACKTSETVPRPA
Procedure, shortened: (§1)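 Compound at 10^-11–10^-5 M (six 10-fold steps), duplicates; nonspecific binding with 1 µM N/OFQ. IC50 by nonlinear regression, Ki by Cheng–Prusoff; percent inhibition reported at 1 µM.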

Nociceptin receptor [2] = molecular target: T1, Nociceptin receptor; assay: Displacement of [3H]N/OFQ from human recombinant ORL1 receptor expressed in HEK293 cells at 1 uM after 45 mins by scintillation proximity assay; format: cell-based; procedure, shortened: as §1
Mu-type opioid receptor = Mu-type opioid receptor (Homo sapiens, UniProt P35372); assay: Displacement of [3H]DAMGO from human recombinant MOP receptor expressed in CHO-K1 cells after 45 mins by scintillation proximity assay; format: cell-based
Chain of Mu-type opioid receptor (P35372 whole entry): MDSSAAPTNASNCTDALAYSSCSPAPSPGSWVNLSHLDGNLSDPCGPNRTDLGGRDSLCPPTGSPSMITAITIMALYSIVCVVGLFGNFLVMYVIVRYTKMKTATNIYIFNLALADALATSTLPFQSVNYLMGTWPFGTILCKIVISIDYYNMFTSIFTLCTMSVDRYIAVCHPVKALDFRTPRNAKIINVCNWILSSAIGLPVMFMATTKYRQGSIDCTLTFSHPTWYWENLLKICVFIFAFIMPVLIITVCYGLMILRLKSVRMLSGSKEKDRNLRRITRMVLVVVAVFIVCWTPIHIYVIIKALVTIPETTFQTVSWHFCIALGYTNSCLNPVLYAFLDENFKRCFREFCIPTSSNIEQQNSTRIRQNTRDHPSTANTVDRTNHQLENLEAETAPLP

Homo sapiens = species on record: Homo sapiens; assay: Selectivity ratio of Ki for human recombinant MOP receptor to Ki for human recombinant ORL1 receptor
Nociceptin receptor [3] = molecular target: T1, Nociceptin receptor; assay: Antagonist activity at human recombinant ORL1 receptor expressed in HEK293 cells assessed as inhibition of N/OFQ-induced [35S]GTPgammaS binding to alpha-unit of G-protein after 1.5 hrs by scintillation counting; format: functional, cell-based
Procedure, shortened: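 Membranes from HEK-293 cells expressing hNOP receptor, incubated 1.5 h at 25 °C with 10 nM N/OFQ and compound at six concentrations (0.1 nM–10 µM) in 20 mM HEPES pH 7.4, 100 mM NaCl, 5 mM MgCl2, 1 mM EDTA, 5 µM GDP, 400 pM [35S]GTPγS, WGA-SPA beads. Duplicates; NSB with 10 µM unlabelled GTPγS; basal without ligands.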

[4] = Half life in human liver microsomes by HPLC/MS/MS analysis; format: ADME, Microsome

| SMILES | pKi (Nociceptin receptor [1]) | inhibition (Nociceptin receptor [2]) | pKi (Mu-type opioid receptor) | Ratio Ki (Homo sapiens) | pIC50 (Nociceptin receptor [3]) | half-life [4] [min] |
| --- | --- | --- | --- | --- | --- | --- |
| CN(C)C(=O)C1Cc2ccccc2N1C(=O)CCN1CCC(c2ccccc2F)CC1 (racemic) | 7.58 |  |  |  |  |  |
| CN(C)C(=O)C1Cc2ccccc2N1C(=O)CCN1CCCC(c2ccccc2)CC1 (racemic) | < 6.60 | 15% |  |  |  |  |
| CN(C)C(=O)C1Cc2ccccc2N1C(=O)CCN1CCC(N2CCCCC2)CC1 (racemic) | < 6.60 | inactive | < 6.35 |  |  |  |
| Cc1ccccc1C1CCN(CCC(=O)N2c3ccccc3CC2C(=O)N(C)C)CC1 (racemic) | 8.26 |  | 6.86 | 25 | 6.94 |  |
| CN(C)C(=O)C1Cc2ccccc2N1C(=O)CCN1CCN(C2CCCC2)CC1 (racemic) | < 6.60 | 3% |  |  |  |  |
| CC(c1ccccc1)N1CCN(CCC(=O)N2c3ccccc3CC2C(=O)N(C)C)CC1 (racemic) | < 6.60 | 21% | < 6.35 |  |  |  |
| CN(C)C(=O)C1Cc2ccccc2N1C(=O)CCN1Cc2cccc3cccc(c23)C1 (racemic) | < 6.60 | 15% |  |  |  |  |
| CN(C)C(=O)C1Cc2ccccc2N1C(=O)CCN1CCN(C2CCCCC2)CC1 (racemic) | < 6.60 | 11% | < 6.35 |  |  |  |
| CN(C)C(=O)C1Cc2ccccc2N1C(=O)CCN1CCN(Cc2ccccc2)CC1 (racemic) | < 6.60 | 11% | < 6.35 |  |  |  |
| CN(C)C(=O)C1Cc2ccccc2N1C(=O)CCN1Cc2ccccc2C1 (racemic) | < 6.60 | 16% |  |  |  |  |
| CCC(CC)N1CCN(CCC(=O)N2c3ccccc3CC2C(=O)N(C)C)CC1 (racemic) | 7.00 |  | < 6.35 |  |  |  |
| CN(C)C(=O)C1Cc2ccccc2N1C(=O)CCN1CCN(C2CCCCCCC2)CC1 (racemic) | < 6.60 | 12% |  |  |  |  |
| CN(C)C(=O)C1Cc2ccccc2N1C(=O)CCN1CCC(c2ccccc2C(F)(F)F)CC1 (racemic) | 7.50 |  |  |  |  |  |
| CN(C)C(=O)[C@@H]1Cc2ccccc2N1C(=O)CCN1CCC(c2ccccc2)CC1 | 7.87 |  | 7.09 | 5.9 | 6.86 | 55 |
| CCCC(C)N1CCN(CCC(=O)N2c3ccccc3CC2C(=O)N(C)C)CC1 (racemic) | < 6.60 | 40% | < 6.35 |  |  |  |
| CN(C)C(=O)C1Cc2ccccc2N1C(=O)CCN1CCN(c2ccccc2)CC1 (racemic) | < 6.60 | 43% | 6.40 |  | 4.32 |  |

| SMILES | pKi (Nociceptin receptor [1]) | inhibition (Nociceptin receptor [2]) | pKi (Mu-type opioid receptor) | Ratio Ki (Homo sapiens) | pIC50 (Nociceptin receptor [3]) | half-life [4] [min] |
| --- | --- | --- | --- | --- | --- | --- |
| CN(C)C(=O)C1Cc2ccccc2N1C(=O)CCN1CCN(c2cnccn2)CC1 (racemic) | < 6.60 | 37% | 6.63 |  |  |  |
| Cc1cccc(C)c1C1CCN(CCC(=O)N2c3ccccc3C[C@H]2C(=O)N(C)C)CC1 | 9.02 |  | 7.09 | 86 | 7.92 | 19 |
| Cc1cc(F)ccc1C1CCN(CCC(=O)N2c3ccccc3C[C@H]2C(=O)N(C)C)CC1 | 8.42 |  | 6.86 |  | 7.38 | 43 |
| CCOc1ccccc1N1CCN(CCC(=O)N2c3ccccc3CC2C(=O)N(C)C)CC1 (racemic) | 6.89 |  | 7.53 | 0.23 |  |  |
| CN(C)C(=O)C1Cc2ccccc2N1C(=O)CCN1CCc2ccccc2C1 (racemic) | < 6.60 | 11% |  |  |  |  |
| CN(C)C(=O)[C@@H]1Cc2ccccc2N1C(=O)CCN1CCC(c2ccc(F)cc2)CC1 | 8.01 |  | 6.62 |  | 6.97 | 82 |
| CN(C)C(=O)C1Cc2ccccc2N1C(=O)CCN1CCC(c2ccccn2)CC1 (racemic) | < 6.60 | inactive |  |  |  |  |
| CN(C)C(=O)C1Cc2ccccc2N1C(=O)CCN1CC[C@@H]2c3ccccc3CC[C@@H]2C1 (mixture of isomers) | < 6.60 | 33% |  |  |  |  |
| Cc1ccccc1C1CCN(CCC(=O)N2c3ccccc3C[C@H]2C(=O)N(C)C)CC1 | 8.52 |  | 7.17 | 22 | 7.36 | 24 |
| CN(C)C(=O)C1Cc2ccccc2N1C(=O)CCN1CCC(c2ccccc2)CC1 (racemic) | 7.58 |  | 6.30 | 19 | 5.64 |  |
| Cc1ccc(N2CCN(CCC(=O)N3c4ccccc4CC3C(=O)N(C)C)CC2)c(C)c1 (racemic) | < 6.60 | 25% |  |  |  |  |
| Cc1cccc(N2CCN(CCC(=O)N3c4ccccc4CC3C(=O)N(C)C)CC2)c1 (racemic) | < 6.60 | 13% |  |  |  |  |
| CN(C)C(=O)[C@@H]1Cc2ccccc2N1C(=O)CCN1CC2CCC(C1)C2c1ccccc1 (stereo not given in full) | < 6.60 | 23% | 7.55 |  |  | 10 |
| CN(C)C(=O)C1Cc2ccccc2N1C(=O)CCN1CCN(C2CCCCCC2)CC1 (racemic) | < 6.60 | 12% |  |  |  |  |
| CN(C)C(=O)C1Cc2ccccc2N1C(=O)CCN1CCC(C2CCCCC2)CC1 (racemic) | 6.54 |  |  |  |  |  |
| Cc1ccccc1N1CCN(CCC(=O)N2c3ccccc3CC2C(=O)N(C)C)CC1 (racemic) | 7.94 |  | 6.50 | 27 |  |  |
